Results of several laboratories.
Each line is one published result; the experiments were not run side by side.
Target: Serine/threonine-protein kinase VRK1 (VRK1, Homo sapiens, UniProt Q99986)
One construct used (Q99986 1-396): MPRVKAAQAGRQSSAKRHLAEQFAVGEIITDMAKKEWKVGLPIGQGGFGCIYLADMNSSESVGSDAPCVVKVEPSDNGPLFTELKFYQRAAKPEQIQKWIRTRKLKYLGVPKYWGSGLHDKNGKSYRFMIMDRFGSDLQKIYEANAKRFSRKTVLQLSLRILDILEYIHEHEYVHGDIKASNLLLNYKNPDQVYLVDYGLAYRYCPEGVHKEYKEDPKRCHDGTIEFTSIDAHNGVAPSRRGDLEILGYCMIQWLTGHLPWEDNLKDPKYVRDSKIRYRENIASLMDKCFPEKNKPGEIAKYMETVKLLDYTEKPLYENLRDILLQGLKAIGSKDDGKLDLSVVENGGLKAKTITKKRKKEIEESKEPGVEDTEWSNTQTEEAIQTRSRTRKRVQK

SMILES | test | conditions | endpoint | value
O=C(Nc1cnn(-c2csc(C(=O)NC3COC3)c2)c1)Nc1c(F)cccc1Cl | enzyme activity, inhibitor | 5 µM | remaining activity | 91.9%
CC(C)(O)[C@H]1CC[C@H](Nc2ccc3ncc(-c4cccc(C(F)(F)F)c4)n3n2)CC1 | enzyme activity, inhibitor | 1 µM | remaining activity | 74.9%
Cn1c2c(Cl)c(Cl)ccc2c2cn[nH]c(=O)c21 | thermal stability, DSF | 10 µM | ΔTm | 0 °C
O=C1Nc2ccc(Cl)cc2C1=Cc1cc(Cl)c(O)c(Cl)c1 | cell-free assay | 0.5 µM | remaining signal | 80.6%
O=C(Nc1cnn(-c2csc(C(=O)NC3COC3)c2)c1)Nc1ccccc1Cl | enzyme activity, inhibitor | 5 µM | remaining activity | 109%
COc1cc(Cl)c(C(=O)N[C@@H](CN[C@H]2CC[C@@H](N)CC2)Cc2ccc(C#N)cc2)cc1-c1ccc(CN[C@H](C)c2ccc(C)cc2)o1 | enzyme activity, inhibitor | 1 µM | remaining activity | 93%
CC(C)(C)c1nc2c(s1)c1nc(N)ncc1c1ccc(NS(=O)(=O)c3c(F)cccc3F)c(F)c12 | enzyme activity, inhibitor, radiometric | 1 µM | remaining activity | 82%
N#CC1c2c([nH]c3c(Cl)c(Cl)ccc23)C(=O)NC12CCCCC2 (racemic) | thermal stability, DSF | 10 µM | ΔTm | 0.1 °C
CC(C)(C)c1nc(-c2cccc(NS(=O)(=O)c3c(F)cccc3F)c2F)c(-c2ccnc(N)n2)s1 | enzyme activity, inhibitor, radiometric | 1 µM | remaining activity | 77%
CN1CC(Oc2cnc(C#N)cc2-c2ccn3nc(NC(=O)C4CC4)cc3c2)C1 | enzyme activity, inhibitor | 1 µM | inhibition | -1%
CN1CCC2(CC1)NC(=O)c1c(c3ccc(Cl)c(Cl)c3n1C)C2C#N (racemic) | thermal stability, DSF | 10 µM | ΔTm | 0 °C
